Results: ChEMBL document CHEMBL1132721, “Cyclobutane quisqualic acid analogues as selective mGluR5a metabotropic glutamic acid receptor ligands” (J Med Chem, 1999)

Tests used:
[1] = target: T1, Glutamate receptor ionotropic, AMPA (Rattus norvegicus, UniProt P19490+P19491+P19492+P19493); assay: Inhibition of Ionotropic glutamate receptor AMPA mediated depolarization by the compound at a concentration of 200 uM after 20 minutes in rat
[2] = species on record: Rattus norvegicus; assay: Compound was tested for the stimulation of Phosphoinositide (PI) hydrolysis in rat hippocampus; type: functional, organism-based
How it was run: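 Slices of neonatal (6–11-day-old) Sprague–Dawley rat hippocampus, labelled with [3H]-myo-inositol. Inositol phosphate accumulation was expressed per 100 000 DPM of total incorporated radiolabel (lipid plus soluble IP fraction) under basal conditions. Concentration–response data were fit with Hill coefficient 1. Mean ± SEM of four experiments.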

[3] = species on record: Rattus norvegicus; assay: Inhibition of the sensitization of CA1 pyramidal neurons to depolarization by L-AP6 after reversal with L-alpha-AA; type: functional, organism-based; settings: Pyramidal neuron
[4] = species on record: Rattus norvegicus; assay: Inhibition of the sensitization of CA1 pyramidal neurons to depolarization by L-AP6 by the compound at a concentration of 200 uM after 20 minutes; type: functional, organism-based; settings: Pyramidal neuron
[5] = species on record: Rattus norvegicus; assay: Inhibition of the sensitization of CA1 pyramidal neurons to depolarization by L-AP6 by the compound at a concentration of 200 uM before 20 minutes; type: functional, organism-based; settings: Pyramidal neuron
[6] = target: Metabotropic glutamate receptor 5 (Homo sapiens, UniProt P41594); assay: Compound was tested for the stimulation of Phosphoinositide (PI) hydrolysis in BHK cells expressing mGluR5a receptor; type: functional, cell-based
How it was run: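 BHK570 cells stably expressing mGluR5a, kept under 2 μM methotrexate selection in DMEM with 5% heat-inactivated FBS, 2 mM glutamine and 5% CO2. Grown to 60–90% confluence, then labelled 16–20 h with 1 μCi/mL [3H]-myo-inositol. PI hydrolysis was measured by the Thomsen method and normalized to 100 000 DPM of total incorporated label. Mean ± SEM of 3–6 experiments; EC50 from concentration–response curves.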

[7] = target: T1, Glutamate receptor ionotropic, AMPA; assay: Inhibition of Ionotropic glutamate receptor AMPA mediated depolarization by the compound at a concentration of 400 uM after 20 minutes in rat
[8] = species on record: Rattus norvegicus; assay: Inhibition of the sensitization of CA1 pyramidal neurons to depolarization by L-AP6 by the compound at a concentration of 400 uM after 20 minutes; type: functional, organism-based; settings: Pyramidal neuron
[9] = species on record: Rattus norvegicus; assay: Inhibition of the sensitization of CA1 pyramidal neurons to depolarization by L-AP6 by the compound at a concentration of 400 uM before 20 minutes; type: functional, organism-based; settings: Pyramidal neuron
[10] = species on record: Rattus norvegicus; assay: Inhibition of the sensitization of CA1 pyramidal neurons to depolarization by L-AP6 after reversal with L-alpha-AA by the compound at a concentration of 16 uM after 4 minutes; type: functional, organism-based; settings: Pyramidal neuron
How it was run: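 Rat hippocampal slices. The sensitization was reversed by treating the slices with 2 mM L-α-aminoadipic acid for 10 min.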

[11] = species on record: Rattus norvegicus; assay: Inhibition of the sensitization of CA1 pyramidal neurons to depolarization by L-AP6 by the compound at a concentration of 16 uM after 4 minutes; type: functional, organism-based; settings: Pyramidal neuron
How it was run: (§1)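 Rat hippocampal slices. Sensitization of CA1 neurons to phosphonate depolarization was measured in the QUIS-effect slice assay.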

[12] = species on record: Rattus norvegicus; assay: Inhibition of the sensitization of CA1 pyramidal neurons to depolarization by L-AP6 by the compound at a concentration of 16 uM before 4 minutes; type: functional, organism-based; settings: Pyramidal neuron; how it was run: as §1

Chain of Metabotropic glutamate receptor 5 (P41594 whole entry): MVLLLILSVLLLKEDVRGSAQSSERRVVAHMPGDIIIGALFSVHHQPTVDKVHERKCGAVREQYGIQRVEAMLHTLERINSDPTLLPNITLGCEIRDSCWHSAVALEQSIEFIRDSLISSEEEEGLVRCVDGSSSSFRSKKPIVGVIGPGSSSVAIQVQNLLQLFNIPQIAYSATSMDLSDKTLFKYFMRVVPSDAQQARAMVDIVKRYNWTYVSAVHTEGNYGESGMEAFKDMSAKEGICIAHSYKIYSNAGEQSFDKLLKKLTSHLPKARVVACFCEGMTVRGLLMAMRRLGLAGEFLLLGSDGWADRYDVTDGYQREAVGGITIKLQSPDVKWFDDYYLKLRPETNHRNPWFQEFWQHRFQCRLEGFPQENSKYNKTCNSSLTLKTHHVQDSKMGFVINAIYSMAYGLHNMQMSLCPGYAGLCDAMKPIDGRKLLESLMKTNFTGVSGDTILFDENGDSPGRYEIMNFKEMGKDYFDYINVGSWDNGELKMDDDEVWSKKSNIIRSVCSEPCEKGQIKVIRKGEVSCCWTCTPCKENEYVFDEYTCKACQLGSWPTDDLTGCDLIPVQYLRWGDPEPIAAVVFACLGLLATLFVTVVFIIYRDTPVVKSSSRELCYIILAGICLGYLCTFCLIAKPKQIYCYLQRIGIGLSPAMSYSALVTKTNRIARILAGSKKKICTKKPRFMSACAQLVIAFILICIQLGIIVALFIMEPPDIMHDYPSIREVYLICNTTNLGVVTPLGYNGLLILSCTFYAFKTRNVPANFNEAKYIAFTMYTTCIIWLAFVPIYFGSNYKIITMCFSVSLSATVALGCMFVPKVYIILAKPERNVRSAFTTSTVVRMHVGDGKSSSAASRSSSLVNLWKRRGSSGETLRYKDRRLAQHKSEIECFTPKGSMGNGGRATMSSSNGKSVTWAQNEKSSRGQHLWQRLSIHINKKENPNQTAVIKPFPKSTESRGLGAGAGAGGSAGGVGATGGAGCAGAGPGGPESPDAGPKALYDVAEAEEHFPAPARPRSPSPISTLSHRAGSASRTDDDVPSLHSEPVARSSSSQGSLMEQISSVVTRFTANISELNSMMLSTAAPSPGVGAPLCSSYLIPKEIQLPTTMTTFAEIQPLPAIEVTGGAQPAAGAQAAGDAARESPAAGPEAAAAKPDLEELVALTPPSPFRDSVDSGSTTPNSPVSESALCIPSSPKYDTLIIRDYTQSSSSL

N[C@]1(C(=O)O)C[C@H](n2oc(=O)[nH]c2=O)C1
IC50 [1]: 69 µM
EC50 [2]: 18 µM
IC50 [3]: > 10000 µM
IC50 [4]: 7000 µM
IC50 [5]: > 10000 µM
EC50 [6]: 11 µM

N[C@]1(C(=O)O)C[C@@H](n2oc(=O)[nH]c2=O)C1
IC50 [7]: 390 µM
EC50 [2]: 53 µM
IC50 [8]: > 10000 µM
IC50 [9]: > 10000 µM
EC50 [6]: 49 µM

N[C@@H](Cn1oc(=O)[nH]c1=O)C(=O)O [QUISQUALATE]
IC50 [10]: 1900 µM
IC50 [11]: 40 µM
IC50 [12]: > 10000 µM
